Experimental findings from ChEMBL document CHEMBL1136746 (2003) are described below.

The test system of experiment [1] is Caco-2. Description: Apparent Permeability through Caco-2 cell monolayers (n = 4). It counts as functional, cell-based. An outline of the steps: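 Caco-2 cells seeded on polycarbonate inserts (0.45 µm pore, 6.5 mm) and grown 21 days to differentiate; TEER >400 Ω/cm² before and after. ³H-acetylated peptide or [¹⁴C]mannitol (200 µM) added apically in HBSS/25 mM HEPES pH 7.4, 37 °C, shaken 400 rpm. Receiver chamber swapped at 30, 90, 150 min; scintillation counting. Papp averaged over four replicates.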

The species named for experiment [2] is Rattus norvegicus. The experiment can be described thus: Percent Hemolysis observed in rat red blood cells when Treated with 1 mM concentration. The format is functional.
The species named for experiment [3] is Rattus norvegicus. The experiment can be described thus: Percent Hemolysis observed in rat red blood cells when Treated with 2 mM concentration. It counts as functional.
The species named for experiment [4] is Rattus norvegicus. Description: Percent Hemolysis observed in rat red blood cells when Treated with 5 mM concentration. It counts as functional.

Broadly, the Papp is a coefficient for how fast a substance crosses the barrier. Turning to `OC[C@@H](O)[C@@H](O)[C@H](O)[C@H](O)CO`, the Papp in experiment [1] is 5.88 10e-6 cm s-1.
As for `CCCCCCCCCCCCOS(=O)(=O)[O-].[Na+]` [SODIUM LAURYL SULFATE], the Hemolysis stood at 12.25% in experiment [2], 51.54% in experiment [3] and 62.66% in experiment [4].
